# Measurements collected from several papers.
# Protocols differ between the studies behind these lines.
# Target: Casein kinase I isoform gamma-1 (CSNK1G1, Homo sapiens, UniProt Q9HCP0)
Compound,observed,method,tested at,remaining binding [%]
FC(F)(F)Oc1cccc(-c2cnc3ccc(-c4ccncc4)nn23)c1,cell-free assay,competition with immobilised ligand,5 µM,67
COc1ncc2cc3ccccc3nc2c1C#N,cell-free assay,competition with immobilised ligand,5 µM,100
O=C(NS(=O)(=O)c1ccc(NCC2CCOCC2)c([N+](=O)[O-])c1)c1ccc(N2CCN(Cc3ccc(C(F)(F)F)cc3-c3ccc(Cl)cc3)CC2)cc1Oc1cnc2[nH]ccc2c1,cell-free assay,competition with immobilised ligand,1 µM,95
O=C(NCCCN1CCOCC1)c1ccc(Nc2nccc(-c3cc4ccccc4s3)n2)cc1,binding,competition with immobilised ligand,1 µM,81
COc1cccc(CNC(=O)c2nc3scc(COCc4ccc(C(=O)O)cc4)c3c(=O)[nH]2)c1,cell-free assay,competition with immobilised ligand,1 µM,100
O=C(Nc1c[nH]nc1C(=O)NC1CCNCC1)c1cc(F)cc(F)c1,binding,competition with immobilised ligand,1 µM,89
Cc1cnn2ncc(-c3ccnc(N(C)C)n3)c2c1,binding,,1 µM,73
Cn1nc(C(=O)NCc2ccc(C(=O)O)cc2)cc1-c1ccc2[nH]ccc2c1,cell-free assay,competition with immobilised ligand,0.1 µM,91
CN(CCCC(F)(F)F)c1nccc(-c2cnn3ncccc23)n1,binding,,1 µM,100
O=C(c1ccc(Nc2ncc(Cl)c(-c3ccc(Cl)s3)n2)cc1)N1CCC(N2CCCC2)CC1,binding,competition with immobilised ligand,1 µM,80
CC1CCCN1c1nccc(-c2cnn3ncccc23)n1 (stereo not drawn),binding,,1 µM,100
C[C@@H]1CN(c2cc(-c3n[nH]c4ccc(OC5(C)CC5)cc34)ncn2)C[C@H](C)O1,cell-free assay,competition with immobilised ligand,0.1 µM,100
N[C@H]1CCN(c2nccc(-c3cnn4ncccc34)n2)C1,binding,,1 µM,82
CCC(=O)N[C@H]1CC[C@@H](C(=O)N(C)c2ccc(-c3nc4ccccc4o3)cc2)C1,cell-free assay,competition with immobilised ligand,1 µM,90
CN(C)c1nccc(-c2cnc3ncccn23)n1,binding,,1 µM,81
O=C(c1ccc(Nc2ncc(Cl)c(-c3cc4ccccc4s3)n2)cc1)N1CCC(N2CCCC2)CC1,binding,competition with immobilised ligand,1 µM,80
C[C@H]1CCN(c2nccc(-c3cnn4ncccc34)n2)C1,binding,,1 µM,85
COc1cnc(Nc2cccc(S(N)(=O)=O)c2)nc1N1CCN(c2ccccc2)C(=O)C1,binding,competition with immobilised ligand,1 µM,100
